Holding throughout (format): functional
The test system of assay [1] is Staphylococcus aureus. The assay can be described thus: Antimicrobial activity against methicillin-susceptible Staphylococcus aureus ATCC 25923 after 18 hrs by broth microdilution method. As to conditions: ATCC 25923, 18 h.
The test system of assay [2] is Staphylococcus aureus. Briefly: Antimicrobial activity against methicillin-susceptible Staphylococcus aureus ATCC 6538 after 18 hrs by broth microdilution method. As to conditions: ATCC 6538, 18 h.
Assay [3] has as its system Staphylococcus aureus. Briefly: Antimicrobial activity against Staphylococcus aureus Microbank 14001 after 18 hrs by broth microdilution method. As to conditions: Microbank 14001, 18 h.
The subject of assay [4] is Staphylococcus epidermidis. Briefly: Antimicrobial activity against Staphylococcus epidermidis ATCC 12228 after 18 hrs by broth microdilution method. Particulars: ATCC 12228, 18 h.
Assay [5] deals with Bacillus subtilis. Briefly: Antimicrobial activity against Bacillus subtilis […] after 18 hrs by broth microdilution method.
The subject of assay [6] is Bacillus cereus. Briefly: Antimicrobial activity against Bacillus cereus ATCC 10876 after 18 hrs by broth microdilution method. Particulars: ATCC 10876, 18 h.
The test system of assay [7] is Micrococcus luteus. The assay can be described thus: Antimicrobial activity against Micrococcus luteus ATCC 10240 after 18 hrs by broth microdilution method. Particulars: ATCC 10240, 18 h.
Assay [8] has as its system Staphylococcus aureus. Briefly: Ratio of MBC for methicillin-susceptible Staphylococcus aureus ATCC 25923 to MIC for methicillin-susceptible Staphylococcus aureus ATCC 25923. An outline of the steps: (§1)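 MBC taken as lowest concentration giving >99.9% CFU reduction of the initial inoculum; value is MBC divided by MIC for the same strain.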
Assay [9] relates to Staphylococcus aureus. The assay can be described thus: Ratio of MBC for methicillin-susceptible Staphylococcus aureus ATCC 6538 to MIC for methicillin-susceptible Staphylococcus aureus ATCC 6538. Put shortly: as §1
Assay [10] deals with Staphylococcus aureus. The assay can be described thus: Ratio of MBC for Staphylococcus aureus Microbank 14001 to MIC for Staphylococcus aureus Microbank 14001. An outline of the steps: as §1
In assay [11] the test system is Escherichia coli. The assay can be described thus: Antimicrobial activity against Escherichia coli ATCC 25922 after 18 hrs by broth microdilution method. Particulars: ATCC 25922, 18 h.
The test system of assay [12] is Klebsiella pneumoniae. Briefly: Antimicrobial activity against Klebsiella pneumoniae ATCC 13883 after 18 hrs by broth microdilution method. Particulars: ATCC 13883, 18 h.
Assay [13] has as its system Proteus mirabilis. The assay can be described thus: Antimicrobial activity against Proteus mirabilis ATCC 12453 after 18 hrs by broth microdilution method. As to conditions: ATCC 12453, 18 h.
The test system of assay [14] is Pseudomonas aeruginosa. Briefly: Antimicrobial activity against Pseudomonas aeruginosa ATCC 9027 after 18 hrs by broth microdilution method. As to conditions: ATCC 9027, 18 h.

In brackets after ≈: the same amount, converted by molar mass. A value given as a limit tells only on which side of the number the result lay.

On to `O=C(O)c1cn(C2CC2)c2cc(N3CCN(Cn4nc(-c5cccc(O)c5)n(Cc5ccccc5)c4=S)CC3)c(F)cc2c1=O`, for which the MIC in [1] was 0.38 µM (≈ 0.238 µg/mL); in assay [2] it was 0.19 µM (≈ 0.119 µg/mL); in [3], 0.19 µM (≈ 0.119 µg/mL); in assay [4] it was 0.096 µM (≈ 0.0602 µg/mL); in assay [5], 0.048 µM (≈ 0.0301 µg/mL); in [6] it was 0.096 µM (≈ 0.0602 µg/mL). The minimum inhibitory concentration (MIC) worked out at 1.56 µM (≈ 0.978 µg/mL) in assay [7]; 0.006 µM (≈ 0.00376 µg/mL) in assay [11]; 0.048 µM (≈ 0.0301 µg/mL) in assay [12]; 0.012 µM (≈ 0.00752 µg/mL) in assay [13]; 0.19 µM (≈ 0.119 µg/mL) in [14]. Further, the Ratio entry in assay [8], in [9] and in assay [10] was “<=4” each time.

In the case of `COc1ccc(Cn2c(-c3ccc(O)cc3)nn(CN3CCN(c4cc5c(cc4F)c(=O)c(C(=O)O)cn5C4CC4)CC3)c2=S)cc1`, the MIC was determined as 2.97 µM (≈ 1.95 µg/mL) in assay [1]; 0.75 µM (≈ 0.493 µg/mL) in [2]; 0.75 µM (≈ 0.493 µg/mL) in [3]; 1.49 µM (≈ 0.979 µg/mL) in assay [4]; 0.18 µM (≈ 0.118 µg/mL) in [5]; 0.091 µM (≈ 0.0598 µg/mL) in assay [6]. Besides, the MIC in [7] worked out at 5.95 µM (≈ 3.91 µg/mL); in assay [11] it was 0.046 µM (≈ 0.0302 µg/mL); in assay [12], 0.091 µM (≈ 0.0598 µg/mL); in assay [13], 0.091 µM (≈ 0.0598 µg/mL); in assay [14], 0.36 µM (≈ 0.236 µg/mL). Further, the Ratio result in [8], in [9] and in [10] was “<=4” each time.

Regarding `O=C(O)c1cn(C2CC2)c2cc(N3CCN(Cn4nc(-c5ccccc5O)n(Cc5ccc(Cl)cc5)c4=S)CC3)c(F)cc2c1=O`, the MIC in assay [1] is 0.74 µM (≈ 0.489 µg/mL); in assay [2], 0.18 µM (≈ 0.119 µg/mL); in [3], 0.36 µM (≈ 0.238 µg/mL); in assay [4] it was 0.091 µM (≈ 0.0602 µg/mL); in assay [5] it was 0.045 µM (≈ 0.0298 µg/mL); in assay [6], 0.091 µM (≈ 0.0602 µg/mL). The MIC in assay [7] was determined as 1.48 µM (≈ 0.979 µg/mL); in assay [11], 0.023 µM (≈ 0.0152 µg/mL); in [12], 0.023 µM (≈ 0.0152 µg/mL); in assay [13] it was 0.046 µM (≈ 0.0304 µg/mL); in assay [14] it was 0.36 µM (≈ 0.238 µg/mL). Also, the Ratio result in [8], in [9] and in assay [10] was “<=4” each time.

With `O=C(O)c1cn(C2CC2)c2cc(N3CCN(Cn4nc(-c5ccc(O)cc5)n(-c5ccccc5)c4=S)CC3)c(F)cc2c1=O`, the MIC worked out at 1.6 µM (≈ 0.98 µg/mL) in assay [1]; 0.39 µM (≈ 0.239 µg/mL) in assay [2]; 0.39 µM (≈ 0.239 µg/mL) in assay [3]; 0.098 µM (≈ 0.06 µg/mL) in assay [4]; 0.024 µM (≈ 0.0147 µg/mL) in [5]; 0.098 µM (≈ 0.06 µg/mL) in assay [6]. The MIC in assay [7] came out at 1.6 µM (≈ 0.98 µg/mL); in [11], 0.024 µM (≈ 0.0147 µg/mL); in [12] it was 0.049 µM (≈ 0.03 µg/mL); in assay [13] it was 0.049 µM (≈ 0.03 µg/mL); in assay [14], 0.2 µM (≈ 0.123 µg/mL). The Ratio result in assay [8], in [9] and in [10] was “<=4” each time.

In the case of `O=C(O)c1cn(C2CC2)c2cc(N3CCN(Cn4nc(-c5cccc(O)c5)n(-c5ccc(Cl)cc5)c4=S)CC3)c(F)cc2c1=O`, the MIC was determined as 0.76 µM (≈ 0.492 µg/mL) in assay [1]; 0.37 µM (≈ 0.239 µg/mL) in [2]; 0.37 µM (≈ 0.239 µg/mL) in assay [3]; 0.093 µM (≈ 0.0602 µg/mL) in assay [4]; 0.093 µM (≈ 0.0602 µg/mL) in assay [5]; 0.18 µM (≈ 0.116 µg/mL) in [6]. The MIC in [7] is 1.51 µM (≈ 0.977 µg/mL); in [11], 0.012 µM (≈ 0.00777 µg/mL); in assay [12], 0.046 µM (≈ 0.0298 µg/mL); in [13] it was 0.024 µM (≈ 0.0155 µg/mL); in assay [14], 0.37 µM (≈ 0.239 µg/mL). Besides, the Ratio result in assay [8], in [9] and in assay [10] was “<=4” throughout.

As to `COc1ccc(-n2c(-c3ccccc3O)nn(CN3CCN(c4cc5c(cc4F)c(=O)c(C(=O)O)cn5C4CC4)CC3)c2=S)cc1`, the MIC in assay [1] came to 0.76 µM (≈ 0.488 µg/mL); in assay [2], 0.37 µM (≈ 0.238 µg/mL); in [3], 0.18 µM (≈ 0.116 µg/mL); in assay [4] it was 0.093 µM (≈ 0.0598 µg/mL); in assay [5], 0.093 µM (≈ 0.0598 µg/mL); in assay [6] it was 0.37 µM (≈ 0.238 µg/mL). Further, the MIC turned out to be 1.52 µM (≈ 0.977 µg/mL) in [7]; 0.011 µM (≈ 0.00707 µg/mL) in assay [11]; 0.047 µM (≈ 0.0302 µg/mL) in [12]; 0.047 µM (≈ 0.0302 µg/mL) in assay [13]; 0.76 µM (≈ 0.488 µg/mL) in assay [14]. Further, the Ratio entry in [8], in assay [9] and in assay [10] was “<=4” throughout.

For `O=C(O)c1cn(C2CC2)c2cc(N3CCN(Cn4nc(-c5cccc(O)c5)n(Cc5ccc(Cl)cc5)c4=S)CC3)c(F)cc2c1=O`, the MIC in assay [1] was found to be 1.48 µM (≈ 0.979 µg/mL); in [2] it was 1.48 µM (≈ 0.979 µg/mL); in assay [3], 1.48 µM (≈ 0.979 µg/mL); in [4] it was 0.18 µM (≈ 0.119 µg/mL); in assay [5], 0.18 µM (≈ 0.119 µg/mL); in assay [6], 0.18 µM (≈ 0.119 µg/mL). For the same molecule, the minimum inhibitory concentration (MIC) in assay [7] amounted to 2.95 µM (≈ 1.95 µg/mL); in assay [11] it was 0.023 µM (≈ 0.0152 µg/mL); in assay [12], 0.18 µM (≈ 0.119 µg/mL); in assay [13] it was 0.023 µM (≈ 0.0152 µg/mL); in assay [14], 0.36 µM (≈ 0.238 µg/mL). For the same molecule, the Ratio entry in assay [8], in [9] and in assay [10] was “<=4” in each case.

The values above are taken from ChEMBL document CHEMBL3421560, “Search for factors affecting antibacterial activity and toxicity of 1,2,4-triazole-ciprofloxacin hybrids” (Eur J Med Chem, 2015).
